Data: ChEMBL document CHEMBL4118078, “Developing pyridazine-3-carboxamides to be CB2 agonists: The design, synthesis, structure-activity relationships and docking studies” (Eur J Med Chem, 2017)

Columns and labels:
[1] = target: T1, Cannabinoid receptor 1 (Homo sapiens, UniProt P21554); assay: Agonist activity at CB1 receptor (unknown origin) expressed in CHO cells assessed as induction of calcium mobilization at 10 uM by fluo-4 AM dye-based fluorescence assay relative to CP55940; type: functional, cell-based
[2] = species on record: Homo sapiens; assay: Selectivity index, ratio of EC50 for CB1 receptor (unknown origin) to EC50 for CB2 receptor (unknown origin)
[3] = target: T2, Cannabinoid receptor 2 (Homo sapiens, UniProt P34972); assay: Agonist activity at CB2 receptor (unknown origin) expressed in CHO cells assessed as induction of calcium mobilization by fluo-4 AM dye-based fluorescence assay relative to CP55940; type: functional, cell-based
Method in brief: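 Cell-based calcium mobilization, agonist mode, with CP55940 as positive control. Compounds giving more than 50% activation in a single-concentration 10 µM primary screen were run in dose-response to derive EC50.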

[4] = target: T2, Cannabinoid receptor 2; assay: Agonist activity at CB2 receptor (unknown origin) expressed in CHO cells assessed as induction of calcium mobilization at 10 uM by fluo-4 AM dye-based fluorescence assay relative to CP55940; type: functional, cell-based
[5] = target: T1, Cannabinoid receptor 1; assay: Agonist activity at CB1 receptor (unknown origin) expressed in CHO cells assessed as induction of calcium mobilization by fluo-4 AM dye-based fluorescence assay; type: functional, cell-based
[6] = target: T2, Cannabinoid receptor 2; assay: Antagonist activity at CB2 receptor (unknown origin) expressed in CHO cells assessed as inhibition of CP55940-induced calcium mobilization at 10 uM preincubated for 10 mins followed by CP55940-induction by fluo-4 AM dye-based fluorescence assay relative to SR141716A; type: functional, cell-based
Method in brief: (§1)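 Cell-based calcium mobilization, antagonist mode, single-concentration screen at 10 µM against CB1 and CB2. SR141716A served as the antagonist-mode positive control.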

[7] = target: T2, Cannabinoid receptor 2; assay: Agonist activity at CB2 receptor (unknown origin) expressed in CHO cells assessed as induction of calcium mobilization by fluo-4 AM dye-based fluorescence assay; type: functional, cell-based
[8] = target: T1, Cannabinoid receptor 1; assay: Antagonist activity at CB1 receptor (unknown origin) expressed in CHO cells assessed as inhibition of CP55940-induced calcium mobilization at 10 uM preincubated for 10 mins followed by CP55940-induction by fluo-4 AM dye-based fluorescence assay relative to SR141716A; type: functional, cell-based; method in brief: as §1
[9] = target: T2, Cannabinoid receptor 2; assay: Potency index, ratio of GW842166X EC50 to test compound EC50 for agonist activity at CB2 receptor (unknown origin); type: functional
[10] = target: T2, Cannabinoid receptor 2; assay: Potency index, ratio of CP55940 EC50 to test compound EC50 for agonist activity at CB2 receptor (unknown origin); type: functional

T1 sequence (P21554 whole entry): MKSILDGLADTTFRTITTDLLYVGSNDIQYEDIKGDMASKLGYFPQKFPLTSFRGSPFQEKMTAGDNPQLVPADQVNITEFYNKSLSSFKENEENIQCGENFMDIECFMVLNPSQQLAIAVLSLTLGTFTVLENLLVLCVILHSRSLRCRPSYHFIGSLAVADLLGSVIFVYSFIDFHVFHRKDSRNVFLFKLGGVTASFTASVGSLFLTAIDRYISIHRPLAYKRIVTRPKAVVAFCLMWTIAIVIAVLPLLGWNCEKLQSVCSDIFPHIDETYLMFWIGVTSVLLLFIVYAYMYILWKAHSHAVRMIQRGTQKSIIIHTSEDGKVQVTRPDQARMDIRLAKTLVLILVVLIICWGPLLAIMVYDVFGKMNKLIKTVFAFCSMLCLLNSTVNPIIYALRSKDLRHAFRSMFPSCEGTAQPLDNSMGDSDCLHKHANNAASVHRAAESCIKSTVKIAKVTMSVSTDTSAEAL
T2 sequence (P34972 whole entry): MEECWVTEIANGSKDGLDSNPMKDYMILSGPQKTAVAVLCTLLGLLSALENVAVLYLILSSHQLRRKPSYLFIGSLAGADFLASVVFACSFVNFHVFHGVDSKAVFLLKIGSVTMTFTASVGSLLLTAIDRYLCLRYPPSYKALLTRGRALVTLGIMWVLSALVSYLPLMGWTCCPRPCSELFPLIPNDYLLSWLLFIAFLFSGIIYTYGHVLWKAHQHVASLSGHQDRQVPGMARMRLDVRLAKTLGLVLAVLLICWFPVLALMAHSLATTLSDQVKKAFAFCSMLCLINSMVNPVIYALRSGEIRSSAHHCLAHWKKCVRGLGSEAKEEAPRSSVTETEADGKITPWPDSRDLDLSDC

Compound	Activity [1]	Ratio EC50 [2]	Emax [3]	Activity [4]	EC50 [5]	inhibition [6]	EC50 [7]	inhibition [8]	Ratio EC50 [9]	Ratio EC50 [10]
CC(C)c1cc(Nc2cccc(Cl)c2)nnc1C(=O)NC1C2CC3CC(C2)CC1C3 (stereo not given)	-6.45%	> 1	77%	48%	> 10000 nM	44.3%	6700 nM			
CCC(CC)Nc1nnc(C(=O)NC2C3CC4CC(C3)CC2C4)cc1C(C)C (stereo not given)	-5.62%			25%	> 10000 nM	0.214%	> 10000 nM	4.48%		
CC(C)c1cc(NCCO)nnc1C(=O)NC12CC3CC(CC(C3)C1)C2	13.4%	> 235	114%	125%	> 10000 nM		42.6 nM			
CC(C)c1cc(N2CCOCC2)nnc1C(=O)NC12CC3CC(CC(C3)C1)C2	3.8%	> 25	93%	117%	> 10000 nM		396 nM	16.9%		
CC(C)c1cc(NC2CCCC2)nnc1C(=O)NC12CC3CC(CC(C3)C1)C2	19.5%	> 33	80%	95.5%	> 10000 nM		301 nM	44.5%		
CC(C)c1cc(C(=O)NC2C3CC4CC(C3)CC2C4)nnc1NC1CCCC1 (stereo not given)	6.55%	> 291	114%	122%	> 10000 nM		34.4 nM	24.1%	> 10	
CC(C)c1cc(C(=O)NC2CCCCC2)nnc1N1CCOCC1	-4.03%	> 10	99%	107%	> 10000 nM		970 nM	-8.12%		
O=C(NCC1CCOCC1)c1cnc(Nc2ccc(Cl)cc2Cl)nc1C(F)(F)F [GW842166X]	18.2%	> 29		129%	> 10000 nM			11.8%		
CC(C)c1cc(NC2CC2)nnc1C(=O)NC1C2CC3CC(C2)CC1C3 (stereo not given)	7.48%	> 584	117%	119%	> 10000 nM		17.1 nM			
CC(C)c1cc(C(=O)NC2C3CC4CC(C3)CC2C4)nnc1NCCO (stereo not given)	-0.906%	> 100	127%	124%	> 10000 nM		99.9 nM	1.87%		
O=C(NC1C2CC3CC(C2)CC1C3)c1ccc(N2CCOCC2)nn1 (stereo not given)	3.24%	> 1	79%	63.2%	> 10000 nM		8420 nM	17.7%		
CC(C)c1cc(C(=O)NC2C3CC4CC(C3)CC2C4)nnc1Nc1cccc(Cl)c1 (stereo not given)	2.12%			19.2%	> 10000 nM	19.4%	> 10000 nM	5.1%		
CC(C)c1cc(NCCO)nnc1C(=O)NC1CCCCC1	14.8%	> 12	81%	91.1%	> 10000 nM		842 nM			
CC(C)c1cc(C(=O)NC23CC4CC(CC(C4)C2)C3)nnc1N1CCOCC1	-2.98%	> 29	125%	101%	> 10000 nM		349 nM			
CC(C)c1cc(N2CCN(C)CC2)nnc1C(=O)NC1C2CC3CC(C2)CC1C3 (stereo not given)	16.7%			3.06%	> 10000 nM	10.1%	> 10000 nM	37.3%		
CC(C)c1cc(NCC2CC2)nnc1C(=O)NC1C2CC3CC(C2)CC1C3 (stereo not given)	31.3%	> 210	135%	125%	> 10000 nM		47.7 nM	22.1%		
CC(C)c1cc(N2CCOCC2)nnc1C(=O)NC1CCCCC1	6.25%	> 17	91%	87.2%	> 10000 nM		594 nM	-9.42%		

Compound	Activity [1]	Ratio EC50 [2]	Emax [3]	Activity [4]	EC50 [5]	inhibition [6]	EC50 [7]	inhibition [8]	Ratio EC50 [9]	Ratio EC50 [10]
CC(C)c1cc(C(=O)NC2C3CC4CC(C3)CC2C4)nnc1NC1CCCCC1 (stereo not given)	2.64%	> 50	91%	106%	> 10000 nM		199 nM	39.3%		
CCCCNc1cc(C(C)C)c(C(=O)NC2C3CC4CC(C3)CC2C4)nn1 (stereo not given)	13.7%	> 203	108%	91.4%	> 10000 nM		49.4 nM			
CC(C)c1cc(N2CCCCC2)nnc1C(=O)NC1C2CC3CC(C2)CC1C3 (stereo not given)	16%	> 553	140%	114%	> 10000 nM		18.1 nM	44.1%		
CC(C)c1cc(NC2CCCC2)nnc1C(=O)NC1C2CC3CC(C2)CC1C3 (stereo not given)	23.2%	> 1750	107%	141%	> 10000 nM		5.7 nM	38.2%		
CC(C)c1cc(C(=O)NC2C3CC4CC(C3)CC2C4)nnc1N1CCOCC1 (stereo not given)	-0.267%	> 25	105%	107%	> 10000 nM		403 nM	1.8%		
CC(C)c1cc(NC2CCCC2)nnc1C(=O)NC1CCCCC1	9.48%	> 30	78%	87.5%	> 10000 nM		338 nM			
CC(C)c1cc(NCCO)nnc1C(=O)NC1C2CC3CC(C2)CC1C3 (stereo not given)	17.4%	> 2020	94%	137%	> 10000 nM		4.96 nM	-8.39%		
O=C(NC1CCCCC1)c1ccc(N2CCOCC2)nn1	-3.69%			17.7%	> 10000 nM	16.3%	> 10000 nM			
CC(C)c1cc(NC(C)C(C)C)nnc1C(=O)NC1C2CC3CC(C2)CC1C3 (stereo not given)	10.7%	> 3	77%	82%	> 10000 nM		2940 nM	7.68%		
CCCCNc1cc(C(C)C)c(C(=O)NC23CC4CC(CC(C4)C2)C3)nn1	10.7%	> 63	76%	64%	10000 nM		159 nM			
O=C(NC12CC3CC(CC(C3)C1)C2)c1ccc(N2CCOCC2)nn1	-4.49%			33.7%	> 10000 nM	25.8%	> 10000 nM			
CC(C)c1cc(C(=O)NC2C3CC4CC(C3)CC2C4)nnc1N1CCCCC1 (stereo not given)	-1.23%	> 3	106%	63%	> 10000 nM		3450 nM	-3.84%		
CC(C)c1cc(N2CCOCC2)nnc1C(=O)NC1C2CC3CC(C2)CC1C3 (stereo not given)	26.1%	> 2730	91%	126%	> 10000 nM		3.67 nM		94	8
CCCCNc1cc(C(C)C)c(C(=O)NC2CCCCC2)nn1	8.74%			13.4%	> 10000 nM	50.6%	> 10000 nM	47.9%		
CC(C)c1cc(C(=O)NC2C3CC4CC(C3)CC2C4)nnc1NCC1CC1 (stereo not given)	39.3%	36	109%	113%	6050 nM		167 nM			
CCCCNc1nnc(C(=O)NC2C3CC4CC(C3)CC2C4)cc1C(C)C (stereo not given)	89.3%	27	93%	97.1%	2610 nM		96.2 nM			
CC(C)c1cc(NC2CCCCC2)nnc1C(=O)NC1C2CC3CC(C2)CC1C3 (stereo not given)	-0.238%	> 25	81%	119%	> 10000 nM		398 nM			
